PMC4128174 (European journal of medicinal chemistry, 2014)
Changes are numbered by the printed parent chain.

Tests used:
[1] = target: T1, Human recombinant IDE (IDEwt) (Homo sapiens, UniProt P14735); type: biochemical; conditions: for activity on Aβ16–23 hydrolysis (in words): IDEwt
T1 sequence (P14735 1-1019): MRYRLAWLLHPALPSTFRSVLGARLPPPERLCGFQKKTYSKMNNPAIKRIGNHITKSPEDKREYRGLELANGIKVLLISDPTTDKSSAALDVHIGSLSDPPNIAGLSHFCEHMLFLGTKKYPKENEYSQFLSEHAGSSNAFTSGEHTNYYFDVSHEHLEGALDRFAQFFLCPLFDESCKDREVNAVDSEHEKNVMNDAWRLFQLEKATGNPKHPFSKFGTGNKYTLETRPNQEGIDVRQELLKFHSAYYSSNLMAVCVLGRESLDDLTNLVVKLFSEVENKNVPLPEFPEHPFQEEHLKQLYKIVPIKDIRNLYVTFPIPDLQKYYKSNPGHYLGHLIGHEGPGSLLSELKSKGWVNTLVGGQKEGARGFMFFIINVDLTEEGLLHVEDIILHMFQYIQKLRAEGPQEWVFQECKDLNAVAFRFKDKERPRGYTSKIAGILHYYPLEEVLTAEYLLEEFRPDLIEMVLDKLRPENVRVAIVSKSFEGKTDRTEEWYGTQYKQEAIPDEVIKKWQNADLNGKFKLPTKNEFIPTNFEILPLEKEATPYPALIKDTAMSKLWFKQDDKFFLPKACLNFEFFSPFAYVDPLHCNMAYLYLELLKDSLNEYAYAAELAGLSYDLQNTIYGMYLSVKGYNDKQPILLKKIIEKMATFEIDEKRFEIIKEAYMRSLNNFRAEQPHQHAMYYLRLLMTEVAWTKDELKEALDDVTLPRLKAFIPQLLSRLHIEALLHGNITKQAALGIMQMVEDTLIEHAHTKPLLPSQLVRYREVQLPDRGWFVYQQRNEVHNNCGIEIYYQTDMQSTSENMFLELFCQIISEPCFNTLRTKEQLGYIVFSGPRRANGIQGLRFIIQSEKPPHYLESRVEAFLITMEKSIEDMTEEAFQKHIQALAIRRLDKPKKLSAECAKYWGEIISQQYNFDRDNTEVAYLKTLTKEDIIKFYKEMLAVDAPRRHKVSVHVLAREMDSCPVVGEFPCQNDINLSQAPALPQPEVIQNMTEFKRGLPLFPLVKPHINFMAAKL

hIDE = target: T2, hIDE (Homo sapiens, UniProt P14735); assay: Hydrolysis of unlabelled native insulin by hIDE; type: biochemical; conditions: at 100µM
T2 sequence (P14735 1-1019): T1 sequence (P14735 1-1019)

Cell medium stability = type: in vitro ADME
[2] = Solubility in PBS from a DMSO stock solution; type: physicochemical
[3] = LogD7.4, PBS/octanol partition from a DMSO stock solution; type: physicochemical; conditions: compared with 5
[4] = test system: SH-SY5Y neuroblastoma cells (APPswe, APPwt); assay: Cellular assay in the amyloid pathway; type: cell-based, human
How it was run: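 SH-SY5Y cells stably expressing human APP751 Swedish or […], grown in DMEM/10% FCS at 37 °C, 5% CO2. Treated 24 h after seeding with vehicle or test compound (10 mM DMSO stock). Medium cleared at 1000 × g and assayed by ELISA: Aβ1–40 diluted 1:10, Aβ1–42 undiluted. Duplicates from three experiments, normalised to untreated cells. RIPA lysates immunoblotted: 12 µg Bis-Tris gel; CTFs 30 µg Tris-Tricine gel.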

β-pancreatic cells = assay: Insulin secretion by β-pancreatic cells; type: cell-based
hepatocytes = assay: Repression of PEPCK by insulin on hepatocytes; type: cell-based
Cell permeability = type: in vitro ADME
IDE E341A = target: T3, IDE E341A (Homo sapiens, UniProt P14735, E341A); assay: Hydrolysis of dual labelled Aβ16–23 by the E341A exosite mutant; type: biochemical
T3 sequence (P14735 1-1019 E341A): T1 sequence (P14735 1-1019) with E341A

[5] = 0.1 or 10 µM, 24 h and 48 h, APPswe and APPwt SY5Y

SMILES: COC(=O)[C@H](Cc1ccccc1)NC(=O)CN(CC(=O)O)Cc1ccccc1 [Compound 6, (S)-2-(2-(Benzyl-carboxymethyl-amino)-acetylamino)-3-phenyl-propionic acid methyl ester]
- activity on Aβ16–23 hydrolysis (in words) [1]: completely abolish activity

SMILES: O=C(O)CN(CCN(CC(=O)O)CC(=O)O)CC(=O)O [EDTA, reference compound]
- inhibition by reference inhibitor ([1]; at 2 mM): 100%

SMILES: COC(=O)[C@H](Cc1c[nH]cn1)NC(=O)CN(CC(=O)O)C(=O)c1ccccc1 [Compound 7, (S)-2-(2-(Benzoyl-carboxymethyl-amino)-acetylamino)-3-(1H-imidazol-4-yl)-propionic acid methyl ester]
- activity on Aβ16–23 hydrolysis (in words) [1]: completely abolish activity

SMILES: CNC(=O)[C@H](Cc1c[nH]cn1)NC(=O)CN(CCCc1ccccc1)CC(=O)OC [Compound 8, ((((S)-2-(1H-Imidazol-4-yl)-1-methylcarbamoyl-ethyl-carbamoyl)-methyl)-(3-phenylpropyl)-amino)-acetic acid methyl ester]
- residual activation of insulin hydrolysis (hIDE): 50 % of 5 activity
- half-life (Cell medium stability): 11.3 h
- solubility (in words) [2]: good solubility
- logD7.4 (in words) [3]: higher
- effect on APP holoproteins and on CTFs [4]: No effect
- extracellular levels of Aβ1–40 [4, 5]: dose-dependent increase
- extracellular levels of Aβ1–42 [4, 5]: dose-dependent increase
- level of insulin secreted by β-pancreatic cells (β-pancreatic cells): did neither affect
- repression of PEPCK by insulin on hepatocytes (hepatocytes): nor modify

SMILES: CNC(=O)[C@H](Cc1c[nH]cn1)NC(=O)CN(CCCc1ccccc1)CC(=O)O [Compound 5, ((((S)-2-(1H-Imidazol-4-yl)-1-methylcarbamoyl-ethylcarbamoyl)-methyl)-(3-phenylpropyl)-amino)-acetic acid]
- crossing of cell membranes (in words) (Cell permeability): does not cross easily cell membranes

SMILES: COC(=O)[C@H](Cc1c[nH]cn1)NC(=O)CN(CC(=O)O)Cc1ccccc1 [Compound 1, (S)-2-[2-(Benzyl-carboxymethyl-amino)-acetylamino]-3-(1H-imidazol-4-yl)-propionic acid methyl ester]
- behaviour as inhibitor (IDE E341A): full inhibitor
